{"source": "paper PMC7442691", "about": "(Nature chemical biology, 2020)", "key": {"Pin1": {"target": "Pin1 (Homo sapiens, UniProt Q13526)", "sequence (Q13526 whole entry)": "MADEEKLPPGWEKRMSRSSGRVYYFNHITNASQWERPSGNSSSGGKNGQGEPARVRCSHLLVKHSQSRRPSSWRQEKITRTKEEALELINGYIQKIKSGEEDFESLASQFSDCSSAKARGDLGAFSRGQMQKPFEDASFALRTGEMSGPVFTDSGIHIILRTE", "assay": "Cellular target engagement, live cell competition with BJP-DTB", "format": "cell-based", "conditions": "PATU-8988T cells, 5 h treatment", "how_it_was_run": "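PATU-8988T, PC3 or MDA-MB-468 cells (2.5 million per 10 cm plate) were dosed next day with test compound, either as a concentration series for 5 h or at 5 μM over time. Cells were PBS-washed, scraped and lysed (HEPES pH 7.4, NP-40, TCEP, protease inhibitors). Lysate (500 μg protein) took desthiobiotin-tagged probe at 4°C, then streptavidin agarose for 1 h at 4°C. Washed beads were boiled in LDS for immunoblotting.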"}, "[1]": {"system": "PATU-8988T C1 (Pin1 WT) and C2 (Pin1 KO)", "assay": "Cell viability, dose series in 2D monolayer, C1 vs C2", "format": "cell-based, human", "conditions": "juglone 4 days, KPT-6566 3 days"}, "FKBP12^F36V-Pin1": {"system": "FKBP12^F36V-Pin1", "assay": "dTAG degradation of FKBP12F36V-Pin1 by immunoblot", "format": "cell-based, human", "conditions": "for rescue of dTAG-13 degradation by pretreatment: 2 h pretreatment, then 5 h dTAG-13 500 nM"}, "[2]": {"system": "PATU-8988T cells (parental, C1, C2 and transduced C2)", "assay": "Cell viability, growth over time in 2D-adherent monolayer", "format": "cell-based, human", "how_it_was_run": "(§1)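 Cells seeded at 100 per well in 96-well plates, one plate per time point, and dosed the day after plating with DMSO, test compound or dTAG-13 at 37°C, 5% CO2. Medium and compound were renewed every 48 h, with Dox 100 ng/mL added for inducible C2 cells. CellTiter-Glo luminescence was normalised to a Day 0 plate read before dosing. At least n = 3 biological replicates.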"}, "[3]": {"system": "PATU-8988T FKBP12^F36V-KRAS^G12V; KRAS^−/− clone", "assay": "Viability with FKBP12F36V-KRASG12V degradation, 4 days", "format": "cell-based, human", "conditions": "4-day treatment; dTAG-13 100 nM, BJP-06-005-3 5 μM", "how_it_was_run": "as §1"}, "[4]": {"system": "phospho-CDK1 Tyr15, c-Myc, β-Catenin, NFkB p65", "assay": "Inhibitor effects on Pin1 downstream signaling", "format": "cell-based, human", "conditions": "C2 + FKBP12F36V-Pin1 cells, 5 h", "how_it_was_run": "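Cells seeded at 100,000 per 6-well well, treated next day with DMSO, test compound, dTAG-13 or Dox, then lysed in RIPA with protease/phosphatase inhibitors for western blotting. For fractionation, 2 million cells per 10 cm plate were treated 5.5 h, trypsinised and split by nuclear/cytoplasmic extraction kit. For Wnt3a arms, cells had 4 h compound, then Wnt3a (50 ng/mL) for 4 more hours.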"}, "[5]": {"conditions": "C2 + FKBP12F36V-Pin1 cells, 5 h"}}}
{"smiles": "CC(C)(C)c1ccc(S(=O)(=O)N=C2C=C(SCC(=O)O)C(=O)c3ccccc32)cc1", "note": "[KPT-6566]", "values": [{"measurement": "competition with BJP-DTB for cellular Pin1", "setting": "Pin1", "result": "unable to validate that KPT-6566 engages cellular Pin1"}, {"measurement": "anti-proliferative effects, C1 versus C2", "setting": "[1]", "result": "identical anti-proliferative effects in C1 and C2"}]}
{"smiles": "NS(=O)(=O)OC[C@@H]1C[C@@H](n2ccc3c(N[C@H]4CCc5ccccc54)ncnc32)C[C@@H]1O", "note": "[MLN4924]", "values": [{"measurement": "rescue of dTAG-13 degradation by pretreatment", "setting": "FKBP12^F36V-Pin1", "result": "degradation was rescued upon pretreatment"}]}
{"smiles": "CC(C)C[C@H](NC(=O)[C@H](CCc1ccccc1)NC(=O)CN1CCOCC1)C(=O)N[C@@H](Cc1ccccc1)C(=O)N[C@@H](CC(C)C)C(=O)[C@@]1(C)CO1", "note": "[carfilzomib]", "values": [{"measurement": "rescue of dTAG-13 degradation by pretreatment", "setting": "FKBP12^F36V-Pin1", "result": "degradation was rescued upon pretreatment"}]}
{"smiles": "CC[C@H](C(=O)N1CCCC[C@H]1C(=O)O[C@H](CCc1ccc(OC)c(OC)c1)c1ccccc1OCC(=O)NCCCCCCOc1cccc2c1C(=O)N(C1CCC(=O)NC1=O)C2=O)c1cc(OC)c(OC)c(OC)c1", "note": "(stereo partly drawn) [dTAG-13]", "values": [{"measurement": "time to degradation", "setting": "FKBP12^F36V-Pin1; 500 nM dTAG-13", "result": "2 to 4", "unit": "h"}, {"measurement": "concentration at which hook effect apparent", "setting": "FKBP12^F36V-Pin1; [5]", "result": 1, "unit": "µM"}, {"measurement": "concentration of maximal degradation", "setting": "FKBP12^F36V-Pin1; [5]", "result": "100 to 500", "unit": "nM"}, {"measurement": "cell proliferation", "setting": "[2]; C2 + FKBP12F36V-Pin1, 2.5 μM", "result": "not at 2.5 μM"}, {"measurement": "cell proliferation", "setting": "[2]; C2 + FKBP12F36V-Pin1, 100 or 500 nM", "result": "diminished cell proliferation after 6–8 days"}, {"measurement": "cell viability", "setting": "[3]", "result": "modest viability effects"}, {"measurement": "phospho-CDK1 Tyr15", "setting": "[4]", "result": "also increased phospho-CDK1 Tyr15"}]}
{"smiles": "O=C1C=CC(=O)c2c(O)cccc21", "note": "[juglone]", "values": [{"measurement": "anti-proliferative effects, C1 versus C2", "setting": "[1]", "result": "identical anti-proliferative effects in C1 and C2"}]}
